Activity calls are given as the source filed them. The calls are words filed in the database; no cut-off is given here.
Key:
[1] = Cell cycle arrest in human DU145 cells assessed as accumulation at G2/M phase after 24 hrs by propidium iodide staining-based flow cytometry; format: functional; conditions: DU-145
Method in brief: (§1)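 Compound given to DU145 at 2.5 and 5.0 μM for 24 h alongside untreated cells. Cells harvested, PBS-washed, fixed in ice-cold 70% ethanol, then stained 30 min at 37 °C in the dark with propidium iodide (50 μg/mL) plus RNase A (20 μg/mL) in 0.1% Triton X-100. About 10000 events per sample read by flow cytometry; a representative of three independent experiments is shown.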

DU-145 [2] = experiment: Induction of mitochondrial membrane potential loss in human DU145 cells at 2.5 uM after 24 hrs by flow cytometry (reference value: 5.39%); format: functional
DU-145 [3] = experiment: Induction of morphological changes in human DU145 cells assessed as cell shrinkage at 1.25 to 5 uM after 48 hrs by acridine orange/ethidium bromide-dual staining based fluorescence microscopic method; format: functional
Method in brief: (§2)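 DU145 plated at 1×10^6 cells/mL, treated at several concentrations and kept 48 h at 37 °C in 5% CO2. Equal volumes of acridine orange and ethidium bromide (10 μg/mL) added, and cells imaged within 10 min by fluorescence microscopy (excitation 488 nm, emission 550 nm) at 200x.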

DU-145 [4] = experiment: Induction of apoptosis in human DU145 cells assessed as early apoptotic cells at 5 uM after 24 hrs by Annexin V-FITC/propidium iodide staining based flow cytometry (reference value: 2.14%; format: functional
[5] = Cytotoxicity against human HeLa cells assessed as cell growth inhibition after 48 hrs by MTT assay; format: functional, cell-based
Method in brief: (§3)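 Cell lines (NCCS) grown in DMEM or RPMI with 10% FBS and antibiotic-antimycotic at 37 °C, 5% CO2, 90% humidity. Cells seeded at 3-5×10^3 per well, treated 48 h with serial dilutions in medium beside vehicle control. Medium replaced with MTT (0.5 mg/mL) for 4 h, absorbance read at 570 nm. IC50 taken from concentration-response curves; sunitinib served as reference.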

DU-145 [6] = experiment: Induction of apoptosis in human DU145 cells assessed as viable cells at 5 uM after 24 hrs by Annexin V-FITC/propidium iodide staining based flow cytometry (reference value: 90.32%); format: functional; conditions: DU-145, 24 h, read-out: Activity
DU-145 [7] = experiment: Induction of apoptosis in human DU145 cells assessed as necrotic cells at 1.25 uM after 24 hrs by Annexin V-FITC/propidium iodide staining based flow cytometry (reference value: 2.14%); format: functional
[8] = Cytotoxicity against human A549 cells assessed as cell growth inhibition after 48 hrs by MTT assay; format: functional, cell-based; conditions: A549, 48 h; method in brief: as §3
DU-145 [9] = experiment: Induction of apoptosis in human DU145 cells assessed as increase in intracellular reactive oxygen species after 6 hrs by DCFDA dye based spectrofluorometer; format: functional, cell-based
DU-145 [10] = experiment: Induction of mitochondrial membrane potential loss in human DU145 cells after 24 hrs by flow cytometry; format: functional, cell-based
DU-145 [11] = experiment: Induction of apoptosis in human DU145 cells assessed as increase in intracellular reactive oxygen species at 2.5 to 5 uM after 24 hrs in presence of N-acetyl cysteine by DCFDA dye based spectrofluorometer; format: functional, cell-based
DU-145 [12] = experiment: Induction of mitochondrial membrane potential loss in human DU145 cells at 1.25 uM after 24 hrs by flow cytometry (reference value: 5.39%); format: functional
DU-145 [13] = experiment: Induction of apoptosis in human DU145 cells assessed as formation of pyknotic nuclei at 2.5 to 5 uM after 48 hrs by DAPI staining based fluorescence microscopic method; format: functional, cell-based
Method in brief: (§4)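 DU145 treated for 48 h, PBS-washed, permeabilized with 0.1% Tween 20 for 10 min and stained with 1 μM DAPI. Nuclear morphology of control and treated cells viewed by fluorescence microscopy (excitation 359 nm, emission 461 nm) at 200x.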

DU-145 [14] = experiment: Induction of apoptosis in human DU145 cells assessed as viable cells at 2.5 uM after 24 hrs by Annexin V-FITC/propidium iodide staining based flow cytometry (reference value: 90.32%); format: functional; conditions: DU-145, 24 h, read-out: Activity
DU-145 [15] = experiment: Induction of apoptosis in human DU145 cells assessed as viable cells at 1.25 uM after 24 hrs by Annexin V-FITC/propidium iodide staining based flow cytometry (reference value: 90.32%); format: functional; conditions: DU-145, 24 h, read-out: Activity
DU-145 [16] = experiment: Induction of apoptosis in human DU145 cells assessed as necrotic cells at 5 uM after 24 hrs by Annexin V-FITC/propidium iodide staining based flow cytometry (reference value: 2.14%); format: functional
DU-145 [17] = experiment: Induction of apoptosis in human DU145 cells assessed as late apoptotic cells at 1.25 uM after 24 hrs by Annexin V-FITC/propidium iodide staining based flow cytometry (reference value: 5.4%); format: functional
DU-145 [18] = experiment: Induction of mitochondrial membrane potential loss in human DU145 cells at 5 uM after 24 hrs by flow cytometry (reference value: 5.39%); format: functional
DU-145 [19] = experiment: Induction of morphological changes in human DU145 cells assessed as apoptotic body formation at 1.25 to 5 uM after 48 hrs by acridine orange/ethidium bromide-dual staining based fluorescence microscopic method; format: functional, cell-based; method in brief: as §2
DU-145 [20] = experiment: Induction of apoptosis in human DU145 cells assessed as formation of fragmented nuclei at 2.5 to 5 uM after 48 hrs by DAPI staining based fluorescence microscopic method; format: functional, cell-based; method in brief: as §4
DU-145 [21] = experiment: Induction of apoptosis in human DU145 cells assessed as decrease in Bcl2 level after 48 hrs by Western blot analysis; format: functional, cell-based
[22] = Cytotoxicity against human BT549 cells assessed as cell growth inhibition after 48 hrs by MTT assay; format: functional, cell-based; conditions: BT-549, 48 h; method in brief: as §3
DU-145 [23] = experiment: Induction of apoptosis in human DU145 cells assessed as early apoptotic cells at 2.5 uM after 24 hrs by Annexin V-FITC/propidium iodide staining based flow cytometry (reference value: 2.14%); format: functional
DU-145 [24] = experiment: Induction of apoptosis in human DU145 cells assessed as necrotic cells at 2.5 uM after 24 hrs by Annexin V-FITC/propidium iodide staining based flow cytometry (reference value: 2.14%); format: functional
[25] = Cell cycle arrest in human DU145 cells assessed as accumulation at sub G1 phase at 5 uM after 24 hrs by propidium iodide staining-based flow cytometry (reference value: 0.65%); format: functional; conditions: DU-145; method in brief: as §1
[26] = Cytotoxicity against human PC3 cells assessed as cell growth inhibition after 48 hrs by MTT assay; format: functional, cell-based; conditions: PC-3, 48 h; method in brief: as §3
DU-145 [27] = experiment: Induction of apoptosis in human DU145 cells after 24 hrs by Annexin V-FITC/propidium iodide staining based flow cytometry; format: functional, cell-based
DU-145 [28] = experiment: Induction of apoptosis in human DU145 cells assessed as increase in cytochrome c level after 48 hrs by Western blot analysis; format: functional, cell-based
[29] = Cell cycle arrest in human DU145 cells assessed as accumulation at sub G1 phase at 2.5 uM after 24 hrs by propidium iodide staining-based flow cytometry (reference value: 0.65%); format: functional; conditions: DU-145; method in brief: as §1
[30] = Cell cycle arrest in human DU145 cells assessed as accumulation at S phase at 5 uM after 24 hrs by propidium iodide staining-based flow cytometry (reference value: 10.3%); format: functional; conditions: DU-145; method in brief: as §1
DU-145 [31] = experiment: Induction of apoptosis in human DU145 cells assessed as condensation of nucleus at 2.5 to 5 uM after 48 hrs by DAPI staining based fluorescence microscopic method; format: functional, cell-based; method in brief: as §4

**Q.** What does the source list for `O=C1Nc2ccc(C(c3ccccc3)c3ccccc3)cc2/C1=C/c1cccc(OCc2cn(Cc3ccccc3)nn2)c1`?
**A.** Activity [1]: Dose-dependent effect; Activity (DU-145 [2]): 85.24%; Activity (DU-145 [3]): Active; Activity (DU-145 [4]): 13.64%; IC50 [5]: 4.28 µM; viability at 5 µM (DU-145 [6]): 45.9%; Activity (DU-145 [7]): 1.82%; IC50 [8]: 14.7 µM; Activity (DU-145 [9]): Dose-dependent effect; Activity (DU-145 [10]): Dose-dependent effect; Activity (DU-145 [11]): Active; Activity (DU-145 [12]): 64.28%; Activity (DU-145 [13]): Active; viability at 2.5 µM (DU-145 [14]): 64.5%; viability at 1.25 µM (DU-145 [15]): 76.5%; Activity (DU-145 [16]): 15.46%; Activity (DU-145 [17]): 9.11%; Activity (DU-145 [18]): 99.7%; Activity (DU-145 [19]): Active; Activity (DU-145 [20]): Active; Activity (DU-145 [21]): Active; IC50 [22]: 15.8 µM; Activity (DU-145 [23]): 18.05%; Activity (DU-145 [24]): 4.41%; Activity [25]: 18.3%; IC50 [26]: 17.2 µM; Activity (DU-145 [27]): Dose-dependent effect; Activity (DU-145 [28]): Active; Activity [29]: 27.6%; Activity [30]: 22.5%; Activity (DU-145 [31]): Active
